Data reported in paper PMC6102747 (Molecular Medicine Reports, 2018).
Read-outs that look alike come from different tables or passages of the source.

Key:
Pxr [1] = experiment: RT-qPCR mRNA expression in small intestine and liver; type: in vivo, rats; settings: small intestine, vs control, P<0.001
[2] = Pharmacokinetics of CsA after oral administration; type: in vivo, Sprague-Dawley rats; settings: rats; for increase in the CL/F of CsA / increase in the V/F of CsA / decrease in AUC0-t of CsA / decrease in AUC0-∞ of CsA / decrease in Cmax of CsA: oral CsA 10 mg/kg; for decrease in AUC0-t of CsA / decrease in AUC0-∞ of CsA / decrease in Cmax of CsA: vs control; for decrease in Cmax of CsA: P>0.05
P-gp = experiment: Western blot protein expression in small intestine and liver; type: in vivo, rats; settings: vs control
OATP1B2 = experiment: Western blot protein expression in liver; type: in vivo, rats; settings: vs control
Cyp3a1 [3] = experiment: RT-qPCR mRNA expression in small intestine and liver; type: in vivo, rats; settings: vs control
Mrp2 [4] = experiment: Western blot protein expression in small intestine and liver; type: in vivo, rats; settings: vs control, P<0.001
Cyp3a2 [5] = experiment: RT-qPCR mRNA expression in small intestine and liver; type: in vivo, rats; settings: vs control
Ugt1a1 [6] = experiment: as above; type: in vivo, rats; settings: vs control
Ugt1a1 [7] = experiment: Western blot protein expression in small intestine and liver; type: in vivo, rats; settings: vs control, P<0.001
Sult1a1 = experiment: as above; type: in vivo, rats; settings: vs control
Gstm1 = experiment: Western blot protein expression in liver; type: in vivo, rats; settings: vs control
Pxr [8] = type: in vivo, rats; settings: vs control
[9] = Pharmacokinetics of CsA after intravenous administration; type: in vivo, Sprague-Dawley rats; settings: rats, i.v. CsA 2.5 mg/kg, Q3GA 5 mg/kg i.v. 7 days
Car = experiment: RT-qPCR mRNA expression in small intestine and liver; type: in vivo, rats; settings: vs control
Cyp3a2 [10] = type: in vivo, rats; settings: vs control
Slco1b2 = experiment: RT-qPCR mRNA expression in liver; type: in vivo, rats; settings: vs control
Mdr1 = experiment: RT-qPCR mRNA expression in small intestine and liver; type: in vivo, rats; settings: vs control
Summary of the method: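 Rats, 3 per group, dosed once daily for 7 days: phosphate buffer 5 ml/kg i.v., test compound 2.5/5/10 mg/kg i.v. in phosphate buffer, ketoconazole 75 mg/kg i.g. in olive oil, or verapamil 4 mg/kg i.g. in water. Olive oil 5 ml/kg gavaged 30 min after day-7 dose. Killed 24 h post-dose after overnight fast; liver and intestinal mucosa snap-frozen. qPCR: 40 cycles, 58°C annealing; 2−ΔΔCq.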

Cyp3a1 [11] = type: in vivo, rats; settings: vs control
Mrp2 [12] = experiment: RT-qPCR mRNA expression in small intestine and liver; type: in vivo, rats; settings: vs control
Bcrp = experiment: Western blot protein expression in small intestine and liver; type: in vivo, rats; settings: vs control
[13] = high-dose Q3GA 10 mg/kg i.v. 7 days
[14] = low-dose Q3GA 2.5 mg/kg i.v. 7 days
[15] = middle-dose Q3GA 5 mg/kg i.v. 7 days
[16] = liver, high-dose Q3GA 10 mg/kg i.v. 7 days, P<0.001
[17] = liver, low-dose Q3GA 2.5 mg/kg i.v. 7 days, P<0.001
[18] = liver, middle-dose Q3GA 5 mg/kg i.v. 7 days, P<0.01
[19] = small intestine, high-dose Q3GA 10 mg/kg i.v. 7 days, P<0.001
[20] = small intestine, low-dose Q3GA 2.5 mg/kg i.v. 7 days, P<0.001
[21] = small intestine, middle-dose Q3GA 5 mg/kg i.v. 7 days, P<0.01
[22] = liver, high-dose Q3GA 10 mg/kg i.v. 7 days, P<0.05
[23] = liver, middle-dose Q3GA 5 mg/kg i.v. 7 days, P<0.001
[24] = small intestine, high-dose Q3GA 10 mg/kg i.v. 7 days, P<0.05
[25] = small intestine, middle-dose Q3GA 5 mg/kg i.v. 7 days
[26] = liver, low-dose Q3GA 2.5 mg/kg i.v. 7 days
[27] = small intestine, high-dose Q3GA 10 mg/kg i.v. 7 days
[28] = small intestine, low-dose Q3GA 2.5 mg/kg i.v. 7 days
[29] = liver, high-dose Q3GA 10 mg/kg i.v. 7 days, P<0.01
[30] = liver, middle-dose Q3GA 5 mg/kg i.v. 7 days, P<0.05
[31] = small intestine, middle-dose Q3GA 5 mg/kg i.v. 7 days, P<0.05
[32] = liver, low-dose Q3GA 2.5 mg/kg i.v. 7 days, P<0.01
[33] = low-dose Q3GA 2.5 mg/kg i.v. 7 days, P<0.001
[34] = small intestine, high-dose Q3GA 10 mg/kg i.v. 7 days, P<0.01

## O=c1c(O[C@@H]2O[C@H](CO)[C@@H](O)[C@H](O)[C@H]2O)c(-c2ccc(O)c(O)c2)oc2cc(O)cc(O)c12 [Q3GA, Quercetin-3-O-β-D-glucoside]
Pxr [1]; [13]
  increase in Pxr mRNA expression: 200.21%
Pxr [1]; [14]
  increase in Pxr mRNA expression: 415.18%
Pxr [1]; [15]
  increase in Pxr mRNA expression: 130.03%
[2]; Q3GA 2.5, 5 or 10 mg/kg i.v. for 7 consecutive days
  effect on bioavailability of oral CsA: reduced the bioavailability of oral CsA
[2]; Q3GA 5 mg/kg daily i.v. 7 days
  increase in the CL/F of CsA: 72.71%
[2]; Q3GA 5 mg/kg daily i.v. 7 days, P<0.01
  increase in the V/F of CsA: 103.32%
[2]; Q3GA 10 mg/kg daily i.v. 7 days
  increase in the CL/F of CsA: 79.57%
[2]; Q3GA 10 mg/kg daily i.v. 7 days, P<0.05
  increase in the V/F of CsA: 93.19%
[2]; [13]
  decrease in AUC0-t of CsA: 47.79%
  decrease in AUC0-∞ of CsA: 46.30%
  decrease in Cmax of CsA: 40.41%
[2]; [14]
  decrease in AUC0-t of CsA: 34.26%
  decrease in AUC0-∞ of CsA: 34.66%
  decrease in Cmax of CsA: 33.12%
[2]; [15]
  decrease in AUC0-t of CsA: 36.32%
  decrease in AUC0-∞ of CsA: 34.81%
P-gp; [16]
  decrease in P-gp protein expression: 47.26%
P-gp; [17]
  decrease in P-gp protein expression: 67.93%
P-gp; [18]
  decrease in P-gp protein expression: 39.92%
P-gp; [19]
  decrease in P-gp protein expression: 41.70%
P-gp; [20]
  decrease in P-gp protein expression: 65.31%
P-gp; [21]
  decrease in P-gp protein expression: 30.22%
OATP1B2; [13]
  decrease in OATP1B2 protein expression: 33.73%
OATP1B2; low-dose Q3GA 2.5 mg/kg i.v. 7 days, P<0.01
  decrease in OATP1B2 protein expression: 67.47%
OATP1B2; [15]
  decrease in OATP1B2 protein expression: 26.52%
Cyp3a1 [3]; [22]
  decrease in Cyp3a1 mRNA expression: 33.73%
Cyp3a1 [3]; [17]
  decrease in Cyp3a1 mRNA expression: 65.14%
Cyp3a1 [3]; [23]
  decrease in Cyp3a1 mRNA expression: 54.94%
Cyp3a1 [3]; [24]
  decrease in Cyp3a1 mRNA expression: 43.57%
Cyp3a1 [3]; [20]
  decrease in Cyp3a1 mRNA expression: 63.78%
Cyp3a1 [3]; [25]
  decrease in Cyp3a1 mRNA expression: 26.08%
Mrp2 [4]; [26]
  decrease in MRP2 protein expression: 70.70%
Mrp2 [4]; [27]
  decrease in MRP2 protein expression: 50.84%
Mrp2 [4]; [28]
  decrease in MRP2 protein expression: 75.95%
Mrp2 [4]; [25]
  decrease in MRP2 protein expression: 42.60%
Cyp3a2 [5]; [29]
  decrease in Cyp3a2 mRNA expression: 34.64%
Cyp3a2 [5]; [17]
  decrease in Cyp3a2 mRNA expression: 64.68%
Cyp3a2 [5]; [30]
  decrease in Cyp3a2 mRNA expression: 26.18%
Cyp3a2 [5]; [19]
  decrease in Cyp3a2 mRNA expression: 39.36%
Cyp3a2 [5]; [20]
  decrease in Cyp3a2 mRNA expression: 49.70%
Cyp3a2 [5]; [25]
  decrease in Cyp3a2 mRNA expression: 17.93%
Ugt1a1 [6]; [22]
  decrease in Ugt1a1 mRNA expression: 41.04%
Ugt1a1 [6]; [17]
  decrease in Ugt1a1 mRNA expression: 76.13%
Ugt1a1 [6]; [18]
  decrease in Ugt1a1 mRNA expression: 48.78%
Ugt1a1 [6]; [19]
  decrease in Ugt1a1 mRNA expression: 37.83%
Ugt1a1 [6]; [20]
  decrease in Ugt1a1 mRNA expression: 70.14%
Ugt1a1 [6]; [31]
  decrease in Ugt1a1 mRNA expression: 24.08%
Ugt1a1 [7]; liver, high-dose Q3GA 10 mg/kg i.v. 7 days
  decrease in UGT1A1 protein expression: 49.63%
Ugt1a1 [7]; [26]
  decrease in UGT1A1 protein expression: 71.06%
Ugt1a1 [7]; liver, middle-dose Q3GA 5 mg/kg i.v. 7 days
  decrease in UGT1A1 protein expression: 38.05%
Ugt1a1 [7]; [27]
  decrease in UGT1A1 protein expression: 46.57%
Ugt1a1 [7]; [28]
  decrease in UGT1A1 protein expression: 76.81%
Ugt1a1 [7]; [25]
  decrease in UGT1A1 protein expression: 36.26%
Sult1a1; [32]
  decrease in SULT1A1 protein expression: 75.89%
Sult1a1; [19]
  decrease in SULT1A1 protein expression: 57.47%
Sult1a1; [20]
  decrease in SULT1A1 protein expression: 75.44%
Sult1a1; [31]
  decrease in SULT1A1 protein expression: 36.33%
Gstm1; high-dose Q3GA 10 mg/kg i.v. 7 days, P<0.05
  increase in GSTM1 protein expression: 229.75%
Gstm1; [33]
  increase in GSTM1 protein expression: 417.29%
Gstm1; [15]
  increase in GSTM1 protein expression: 159.37%
Pxr [8]; [32]
  increase in PXR protein expression: 182.93%
Pxr [8]; [34]
  increase in PXR protein expression: 147.68%
Pxr [8]; [20]
  increase in PXR protein expression: 258.85%
Pxr [8]; [31]
  increase in PXR protein expression: 81.66%
[9]
  effect on blood concentration of CsA after intravenous injection of CsA: not affected
Car; [29]
  increase in Car mRNA expression: 74.60%
Car; [17]
  increase in Car mRNA expression: 224.76%
Car; [23]
  increase in Car mRNA expression: 98.73%
Car; [24]
  increase in Car mRNA expression: 117.54%
Car; [20]
  increase in Car mRNA expression: 265.44%
Car; [31]
  increase in Car mRNA expression: 99.57%
Cyp3a2 [10]; [16]
  decrease in CYP3A2 protein expression: 47.16%
Cyp3a2 [10]; [17]
  decrease in CYP3A2 protein expression: 54.18%
Cyp3a2 [10]; [23]
  decrease in CYP3A2 protein expression: 33.07%
Cyp3a2 [10]; [34]
  decrease in CYP3A2 protein expression: 38.67%
Cyp3a2 [10]; [20]
  decrease in CYP3A2 protein expression: 55.28%
Cyp3a2 [10]; [25]
  decrease in CYP3A2 protein expression: 21.68%
Slco1b2; high-dose Q3GA 10 mg/kg i.v. 7 days, P<0.001
  decrease in Slco1b2 mRNA expression: 53.54%
Slco1b2; [33]
  decrease in Slco1b2 mRNA expression: 68.06%
Slco1b2; middle-dose Q3GA 5 mg/kg i.v. 7 days, P<0.01
  decrease in Slco1b2 mRNA expression: 38.39%
Mdr1; [29]
  decrease in Mdr1 mRNA expression: 47.32%
Mdr1; [17]
  decrease in Mdr1 mRNA expression: 67.60%
Mdr1; [30]
  decrease in Mdr1 mRNA expression: 45.09%
Mdr1; [19]
  decrease in Mdr1 mRNA expression: 33.33%
Mdr1; [20]
  decrease in Mdr1 mRNA expression: 47.47%
Mdr1; small intestine, middle-dose Q3GA 5 mg/kg i.v. 7 days, P<0.001
  decrease in Mdr1 mRNA expression: 17.51%
Cyp3a1 [11]; [29]
  decrease in CYP3A1 protein expression: 52.99%
Cyp3a1 [11]; [32]
  decrease in CYP3A1 protein expression: 57.66%
Cyp3a1 [11]; [30]
  decrease in CYP3A1 protein expression: 43.95%
Cyp3a1 [11]; [19]
  decrease in CYP3A1 protein expression: 62.95%
Cyp3a1 [11]; [20]
  decrease in CYP3A1 protein expression: 75.25%
Cyp3a1 [11]; [21]
  decrease in CYP3A1 protein expression: 39.22%
Mrp2 [12]; [22]
  decrease in Mrp2 mRNA expression: 20.44%
Mrp2 [12]; [17]
  decrease in Mrp2 mRNA expression: 68.86%
Mrp2 [12]; [18]
  decrease in Mrp2 mRNA expression: 32.70%
Mrp2 [12]; [34]
  decrease in Mrp2 mRNA expression: 28.66%
Mrp2 [12]; [20]
  decrease in Mrp2 mRNA expression: 66.03%
Mrp2 [12]; [21]
  decrease in Mrp2 mRNA expression: 34.53%
Bcrp; [22]
  decrease in BCRP protein expression: 30.86%
Bcrp; [17]
  decrease in BCRP protein expression: 69.78%
Bcrp; [30]
  decrease in BCRP protein expression: 27.73%
Bcrp; [34]
  decrease in BCRP protein expression: 36.44%
Bcrp; [20]
  decrease in BCRP protein expression: 70.61%
Bcrp; [31]
  decrease in BCRP protein expression: 32.93%
